Measurements taken from BindingDB's records for doi:10.1021/jm960325j (Universit&#224, 1996).

Target: Translocator protein (Rattus norvegicus, UniProt P16257)
Assay: Binding affinity against peripheral benzodiazepine receptor( PBR).
Outline: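 Rat cerebral cortex membranes washed repeatedly at 50000g in 50 mM phosphate pH 7.4, 2.3 mg tissue per sample. Filtration, scintillation counting. IC50 by log-probit analysis over six concentrations in duplicate, means of three experiments. Maximal concentration 1000 nM.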

Sequence of Translocator protein (P16257 whole entry, looked up): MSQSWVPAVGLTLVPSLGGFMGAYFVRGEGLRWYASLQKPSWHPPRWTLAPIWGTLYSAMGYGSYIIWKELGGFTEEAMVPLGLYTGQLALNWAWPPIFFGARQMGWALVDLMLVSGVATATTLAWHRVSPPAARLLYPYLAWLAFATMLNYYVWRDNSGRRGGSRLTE

Compound	IC50
CCCN(CCC)C(=O)Cc1c2[nH]c3ccccc3cc-2c(=O)n1-c1ccc(Cl)cc1 [2-[2-(4-Chloro-phenyl)-1-oxo-2,3-dihydro-1H-pyrrolo[3,4-b]quinolin-3-yl]-N,N-dipropyl-acetamide]	> 1000 nM
O=c1c2ccc[nH]c-2cn1-c1ccc(Cl)cc1 [6-(4-Chloro-phenyl)-6,7-dihydro-pyrrolo[3,4-b]pyridin-5-one]	> 1000 nM
CCCN(CCC)C(=O)Cc1c2[nH]cccc-2c(=O)n1-c1ccc(Cl)cc1 [2-[6-(4-Chloro-phenyl)-5-oxo-6,7-dihydro-5H-pyrrolo[3,4-b]pyridin-7-yl]-N,N-dipropyl-acetamide]	> 1000 nM
CCCCCCN(CCCCCC)C(=O)Cc1c2[nH]c3ccccc3cc-2c(=O)n1-c1ccc(Cl)cc1 [2-[2-(4-Chloro-phenyl)-1-oxo-2,3-dihydro-1H-pyrrolo[3,4-b]quinolin-3-yl]-N,N-dihexyl-acetamide]	> 1000 nM
